Active and inactive are the calls of the source.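 The calls were made as follows, unless noted: active = potentiation averaged over duplicate wells exceeding buffer-only control mean by more than 3 SD; inactive = the rest.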
System: not listed separately
Test: nonspecific flux increase, KCNQ1-free cells – parental CHO cells, counter-screen for KCNQ1 potentiator project (AID 493006;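 active = duplicate-averaged activation above buffer control mean plus 5 SD of those controls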;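 as to activation: fluorescence ratio of max minus min over baseline after K+ and Tl+ depolarization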)
Conditions: parental CHO-K1 cells, FluxOR thallium flux, at 10 µM; active compounds read high
How it was run: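 Benchmarks – buffer and R-L3 controls · Assay system – untransfected host CHO-K1 cells with FluxOR thallium dye · Measure – fluorescence change ratio scaled 0% buffer, 100% R-L3 · Technique – kinetic thallium-flux fluorescence · Timing – overnight 37 °C plating, 90 min RT dye, 20 min compound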

Structure (SMILES) | activation | outcome
COc1ccc(/C=C2\SC(=O)NC2=S)cc1OC | 154% (active) | 
Cc1ccc(-c2nc3ccccc3o2)cc1NC(=S)NC(=O)c1cc2ccccc2o1 |  | inactive
O=C(CSc1nc2ccccc2s1)c1cc2ccccc2o1 |  | inactive
O=C(c1ccc(S(=O)(=O)N2CCCC2)cc1)N1CCN(c2cccc(Cl)c2)CC1 |  | inactive
O=C(CN1CCOCC1)N1CCN(c2nnc(-c3ccccc3)c3ccccc23)CC1 |  | inactive
CCC(C)c1ccccc1NC(=S)NC(=O)c1ccco1 (stereo not drawn) | 400% (active) | 
O=C(NC(=S)Nc1ccc(N2CCCCC2)cc1)c1cccs1 | 158% (active) | 
Cc1cnc(NC(=O)c2ccc(-c3nc4ccccc4s3)o2)s1 |  | inactive
Cc1csc(NC(=S)NC(=O)c2ccccc2)n1 |  | inactive
C=CCOc1ccc(/C=C2\SC(=S)N(NS(=O)(=O)c3ccc(C)cc3)C2=O)cc1 | 447% (active) | 
CSc1nc(C)cc(OCC(=O)N/N=C/c2ccccc2O)n1 |  | inactive
CC1CCc2c(sc3[nH]c(=S)n(C)c(=O)c23)C1 (stereo not drawn) | 446% (active) | 
COc1ccc(C(=O)O/N=C(\N)Cc2ccc(Cl)cc2)cc1OC |  | inactive
Cc1cc(Nc2cc(N3CCN(C)CC3)nc(Sc3ccc(NC(=O)C4CC4)cc3)n2)n[nH]1 | 140% (active) | 
CC(C)(C)c1ccc(Oc2ccc(N)cn2)cc1 | 260% (active) | 
COc1cc2c(cc1OC)CN(C(=O)CNC(=O)c1ccc(OC(F)F)cc1)CC2 |  | inactive
Cc1cccc(CC2CC(=O)N(c3ccc(C)cc3Br)C2=O)c1 (stereo not drawn) |  | inactive
Cc1ccccc1NC(=O)C(=O)NNC(=O)COc1ccc2ccccc2c1 | 232% (active) | 
Cc1cc(C(=O)N/N=C/C=C/c2ccc3c(c2)OCO3)n[nH]1 |  | inactive
Cc1ccc(-c2ccc(C3C(C#N)=C(N)Oc4n[nH]c(C)c43)o2)cc1 (stereo not drawn) |  | inactive

Structure (SMILES) | activation | outcome
CC(=O)c1cccc(NC(=S)NC(=O)c2ccc(Cl)cc2)c1 |  | inactive
COc1ccc2nc(/N=C/c3c(C)[nH]n(-c4ccc(C)cc4C)c3=O)sc2c1 | 232% (active) | 
COC(=O)c1ccc(C(=O)NC(=S)Nc2nc3c(s2)CCCC3)cc1 | 210% (active) | 
C=CCn1c(O)c(N=NC(=S)Nc2ccccc2C)c2cc(S(=O)(=O)N3CCOCC3)ccc21 | 218% (active) | 
O=C1/C(=C/c2cccc(F)c2)SC(=S)N1NS(=O)(=O)c1ccccc1 | 146% (active) | 
O=C1c2ccccc2NC(c2ccc(-c3cccc(Cl)c3)o2)N1O (stereo not drawn) |  | inactive
O=C(NC(=S)Nc1ccccc1Cl)c1cncc(Br)c1 |  | inactive
Cc1c(/C=N\NC(=O)c2ccc(F)cc2)cnn1C |  | inactive
CCC1(c2ccccc2)NC(=O)N(CC(=O)Nc2ccccc2C(=O)N2CCCCC2)C1=O (stereo not drawn) |  | inactive
Fc1ccccc1Nc1nc(Cl)nc(Cl)n1 |  | inactive
O=C(CN1CCCC1)Nc1ccc2c(c1)CCC2 |  | inactive
CN(C(=O)c1ccco1)c1nnc(-c2ccc(F)cc2)s1 |  | inactive
Cc1ccc(NC(=S)N2CCC(N(C)CC3CCCO3)CC2)cc1 (stereo not drawn) |  | inactive
Cc1cc(C)cc(-n2ccnc2SCC(=O)Nc2nccs2)c1 |  | inactive
Cc1cc(C)cc(NC(=O)C(Sc2ncnc3ccccc23)c2ccccc2)c1 (stereo not drawn) |  | inactive
COC(=O)C1C(=O)c2c([nH]c(C(=O)OCCSC)c2C)CC1C (stereo not drawn) |  | inactive
CCn1nc(C)c(CNC(=O)C2CCC(=O)N(Cc3cccc(F)c3)C2)c1C (stereo not drawn) |  | inactive
Cc1noc(C)c1CSc1ncnc2sc3c(c12)CCCCC3 | 175% (active) | 
C=C(C)CNC(=O)c1ccc(OC2CCN(C(=O)COC)CC2)cc1 |  | inactive

Molecular target: Potassium voltage-gated channel subfamily KQT member 1 (Homo sapiens) (UniProt P51787)
Test: enhancement of KCNQ1 channel thallium flux – FluxOR thallium flux, CHO cells, duplicates, confirmation (AID 493007);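 as to outcome: cells depolarized by a potassium plus thallium sulfate stimulus after compound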
Conditions: KCNQ1 cell line, FluxOR thallium flux fluorescence, at 10 µM; active compounds read high, % of reference activator effect, buffer zero
How it was run: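 Material: CHO cells stably expressing the KCNQ1 potassium channel / Times: dye 90 min then compound 20 min, both at room temperature / Detection: kinetic thallium influx fluorescence with FluxOR dye, 10 s baseline, 110 s post-stimulus / Benchmarks: buffer-only wells as 0% and R-L3 activator as 100% / Replicates: each compound tested in duplicate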

Potassium voltage-gated channel subfamily KQT member 1 (Homo sapiens), sequence (P51787 whole entry, looked up): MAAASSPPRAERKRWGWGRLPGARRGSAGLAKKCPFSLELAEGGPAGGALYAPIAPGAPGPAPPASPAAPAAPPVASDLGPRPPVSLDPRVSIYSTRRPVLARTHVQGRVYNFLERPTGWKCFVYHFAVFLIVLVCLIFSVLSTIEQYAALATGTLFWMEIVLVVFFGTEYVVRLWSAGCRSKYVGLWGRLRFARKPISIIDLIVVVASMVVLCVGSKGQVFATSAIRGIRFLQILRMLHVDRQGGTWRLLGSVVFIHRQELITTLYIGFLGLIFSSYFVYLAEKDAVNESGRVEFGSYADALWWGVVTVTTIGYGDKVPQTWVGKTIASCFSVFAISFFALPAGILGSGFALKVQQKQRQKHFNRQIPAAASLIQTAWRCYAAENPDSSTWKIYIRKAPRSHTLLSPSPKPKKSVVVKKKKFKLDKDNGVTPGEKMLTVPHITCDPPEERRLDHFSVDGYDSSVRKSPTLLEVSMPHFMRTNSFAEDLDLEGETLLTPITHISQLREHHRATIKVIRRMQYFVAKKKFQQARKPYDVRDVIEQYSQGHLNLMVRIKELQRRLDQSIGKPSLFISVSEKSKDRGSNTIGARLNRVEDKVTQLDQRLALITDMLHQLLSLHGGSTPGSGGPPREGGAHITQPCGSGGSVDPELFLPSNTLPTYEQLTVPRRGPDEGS

Structure (SMILES) | potentiation | outcome
COc1ccc(/C=C2\SC(=O)NC2=S)cc1OC | 34% (active) | 
Cc1ccc(-c2nc3ccccc3o2)cc1NC(=S)NC(=O)c1cc2ccccc2o1 | 21.5% (active) | 
O=C(CSc1nc2ccccc2s1)c1cc2ccccc2o1 |  | inactive
O=C(c1ccc(S(=O)(=O)N2CCCC2)cc1)N1CCN(c2cccc(Cl)c2)CC1 |  | inactive
O=C(CN1CCOCC1)N1CCN(c2nnc(-c3ccccc3)c3ccccc23)CC1 |  | inactive
CCC(C)c1ccccc1NC(=S)NC(=O)c1ccco1 (stereo not drawn) | 114% (active) | 
O=C(NC(=S)Nc1ccc(N2CCCCC2)cc1)c1cccs1 | 74.5% (active) | 
Cc1cnc(NC(=O)c2ccc(-c3nc4ccccc4s3)o2)s1 |  | inactive
Cc1csc(NC(=S)NC(=O)c2ccccc2)n1 | 32% (active) | 
C=CCOc1ccc(/C=C2\SC(=S)N(NS(=O)(=O)c3ccc(C)cc3)C2=O)cc1 | 444% (active) | 
CSc1nc(C)cc(OCC(=O)N/N=C/c2ccccc2O)n1 |  | inactive
CC1CCc2c(sc3[nH]c(=S)n(C)c(=O)c23)C1 (stereo not drawn) | 254% (active) | 
COc1ccc(C(=O)O/N=C(\N)Cc2ccc(Cl)cc2)cc1OC |  | inactive
Cc1cc(Nc2cc(N3CCN(C)CC3)nc(Sc3ccc(NC(=O)C4CC4)cc3)n2)n[nH]1 | 30% (active) | 
CC(C)(C)c1ccc(Oc2ccc(N)cn2)cc1 | 81.5% (active) | 
COc1cc2c(cc1OC)CN(C(=O)CNC(=O)c1ccc(OC(F)F)cc1)CC2 |  | inactive
Cc1cccc(CC2CC(=O)N(c3ccc(C)cc3Br)C2=O)c1 (stereo not drawn) |  | inactive
Cc1ccccc1NC(=O)C(=O)NNC(=O)COc1ccc2ccccc2c1 | 93.5% (active) | 
Cc1cc(C(=O)N/N=C/C=C/c2ccc3c(c2)OCO3)n[nH]1 |  | inactive
Cc1ccc(-c2ccc(C3C(C#N)=C(N)Oc4n[nH]c(C)c43)o2)cc1 (stereo not drawn) |  | inactive

Structure (SMILES) | potentiation | outcome
CC(=O)c1cccc(NC(=S)NC(=O)c2ccc(Cl)cc2)c1 |  | inactive
COc1ccc2nc(/N=C/c3c(C)[nH]n(-c4ccc(C)cc4C)c3=O)sc2c1 | 113% (active) | 
COC(=O)c1ccc(C(=O)NC(=S)Nc2nc3c(s2)CCCC3)cc1 | 169% (active) | 
C=CCn1c(O)c(N=NC(=S)Nc2ccccc2C)c2cc(S(=O)(=O)N3CCOCC3)ccc21 | 45% (active) | 
O=C1/C(=C/c2cccc(F)c2)SC(=S)N1NS(=O)(=O)c1ccccc1 |  | inactive
O=C1c2ccccc2NC(c2ccc(-c3cccc(Cl)c3)o2)N1O (stereo not drawn) |  | inactive
O=C(NC(=S)Nc1ccccc1Cl)c1cncc(Br)c1 |  | inactive
Cc1c(/C=N\NC(=O)c2ccc(F)cc2)cnn1C |  | inactive
CCC1(c2ccccc2)NC(=O)N(CC(=O)Nc2ccccc2C(=O)N2CCCCC2)C1=O (stereo not drawn) |  | inactive
Fc1ccccc1Nc1nc(Cl)nc(Cl)n1 |  | inactive
O=C(CN1CCCC1)Nc1ccc2c(c1)CCC2 |  | inactive
CN(C(=O)c1ccco1)c1nnc(-c2ccc(F)cc2)s1 |  | inactive
Cc1ccc(NC(=S)N2CCC(N(C)CC3CCCO3)CC2)cc1 (stereo not drawn) | 19.5% (active) | 
Cc1cc(C)cc(-n2ccnc2SCC(=O)Nc2nccs2)c1 |  | inactive
Cc1cc(C)cc(NC(=O)C(Sc2ncnc3ccccc23)c2ccccc2)c1 (stereo not drawn) |  | inactive
COC(=O)C1C(=O)c2c([nH]c(C(=O)OCCSC)c2C)CC1C (stereo not drawn) |  | inactive
CCn1nc(C)c(CNC(=O)C2CCC(=O)N(Cc3cccc(F)c3)C2)c1C (stereo not drawn) |  | inactive
Cc1noc(C)c1CSc1ncnc2sc3c(c12)CCCCC3 | 60% (active) | 
C=C(C)CNC(=O)c1ccc(OC2CCN(C(=O)COC)CC2)cc1 |  | inactive

From PubChem BioAssay
